Test results as given in ChEMBL document CHEMBL2040727, “Substituted thiazoles VI. Synthesis and antitumor activity of new 2-acetamido- and 2 or 3-propanamido-thiazole analogs” (2012).

Key:
Assay type in all cases: functional
[1] = test system: K562; assay: Growth inhibition of human K562 cells at 10 uM after 48 hrs by coulter counter analysis; conditions: K562, 48 h, read-out: GI
Method in brief: (§1)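 Single-dose NCI 60-line panel screen of test compounds. Cells grown in RPMI 1640 with 10% FBS. Compounds dissolved in DMSO, then diluted in phosphate buffer saline (final DMSO below 1%). Wells run in duplicate at 6 × 10⁴ cells/ml. Controls held PBS and DMSO at matching dilutions. Incubation 48 h at 37 °C under humidified 5% CO2. Cells diluted tenfold in saline and counted by Coulter counter. Percent growth inhibition taken from mean-graph of treated-cell growth.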

[2] = test system: MOLT-4; assay: Growth inhibition of human MOLT4 cells at 10 uM after 48 hrs by coulter counter analysis; conditions: MOLT-4, 48 h, read-out: GI; method in brief: as §1
[3] = test system: A549; assay: Growth inhibition of human A549/ATCC cells at 10 uM after 48 hrs by coulter counter analysis; conditions: A549, 48 h, read-out: GI; method in brief: as §1
[4] = test system: EKVX; assay: Growth inhibition of human EKVX cells at 10 uM after 48 hrs by coulter counter analysis; conditions: read-out: GI; method in brief: as §1
[5] = test system: HOP-62; assay: Growth inhibition of human HOP62 cells at 10 uM after 48 hrs by coulter counter analysis; conditions: HOP-62, 48 h, read-out: GI; method in brief: as §1
[6] = test system: HOP-92; assay: Growth inhibition of human HOP92 cells at 10 uM after 48 hrs by coulter counter analysis; conditions: HOP-92, 48 h, read-out: GI; method in brief: as §1
[7] = test system: NCI-H23; assay: Growth inhibition of human NCI-H23 cells at 10 uM after 48 hrs by coulter counter analysis; conditions: NCI-H23, 48 h, read-out: GI; method in brief: as §1
[8] = test system: NCI-H322M; assay: Growth inhibition of human NCI-H322M cells at 10 uM after 48 hrs by coulter counter analysis; conditions: read-out: GI; method in brief: as §1
[9] = test system: NCI-H522; assay: Growth inhibition of human NCI-H522 cells at 10 uM after 48 hrs by coulter counter analysis; conditions: NCI-H522, 48 h, read-out: GI; method in brief: as §1
[10] = test system: HCC 2998; assay: Growth inhibition of human HCC2998 cells at 10 uM after 48 hrs by coulter counter analysis; conditions: HCC 2998, 48 h, read-out: GI; method in brief: as §1
[11] = test system: HT-29; assay: Growth inhibition of human HT-29 cells at 10 uM after 48 hrs by coulter counter analysis; conditions: HT-29, 48 h, read-out: GI; method in brief: as §1
[12] = test system: SW-620; assay: Growth inhibition of human SW620 cells at 10 uM after 48 hrs by coulter counter analysis; conditions: SW-620, 48 h, read-out: GI
Method in brief: (§2)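 Single-dose screen in the NCI 60 cell line panel. Cells grown in RPMI 1640 with 10% FBS. Compounds dissolved in DMSO and diluted in phosphate buffered saline, final DMSO under 1%. Duplicate wells seeded from culture at 6 × 10⁴ cells/ml. Incubated 48 h at 37 °C, humidified, 5% CO2. Cells diluted tenfold in saline and Coulter-counted. Percent growth inhibition computed against PBS/DMSO controls.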

[13] = test system: SF-268; assay: Growth inhibition of human SF268 cells at 10 uM after 48 hrs by coulter counter analysis; conditions: SF-268, 48 h, read-out: GI; method in brief: as §1
[14] = test system: SF-295; assay: Growth inhibition of human SF295 cells at 10 uM after 48 hrs by coulter counter analysis; conditions: SF-295, 48 h, read-out: GI; method in brief: as §1
[15] = test system: SNB-19; assay: Growth inhibition of human SNB19 cells at 10 uM after 48 hrs by coulter counter analysis; conditions: SNB-19, 48 h, read-out: GI; method in brief: as §1
[16] = test system: SNB-75; assay: Growth inhibition of human SNB75 cells at 10 uM after 48 hrs by coulter counter analysis; conditions: SNB-75, 48 h, read-out: GI; method in brief: as §2
[17] = test system: LOX IMVI; assay: Growth inhibition of human LOXIMVI cells at 10 uM after 48 hrs by coulter counter analysis; conditions: read-out: GI; method in brief: as §1
[18] = test system: Malme-3M; assay: Growth inhibition of human MALME-3M cells at 10 uM after 48 hrs by coulter counter analysis; conditions: read-out: GI; method in brief: as §1
[19] = test system: M14; assay: Growth inhibition of human M14 cells at 10 uM after 48 hrs by coulter counter analysis; conditions: M14, 48 h, read-out: GI; method in brief: as §1
[20] = test system: MDA-MB-435; assay: Growth inhibition of human MDA-MB-435 cells at 10 uM after 48 hrs by coulter counter analysis; conditions: MDA-MB-435, 48 h, read-out: GI; method in brief: as §1
[21] = test system: SK-MEL-2; assay: Growth inhibition of human SK-MEL-2 cells at 10 uM after 48 hrs by coulter counter analysis; conditions: SK-MEL-2, 48 h, read-out: GI; method in brief: as §1
[22] = test system: SK-MEL-5; assay: Growth inhibition of human SK-MEL-5 cells at 10 uM after 48 hrs by coulter counter analysis; conditions: SK-MEL-5, 48 h, read-out: GI; method in brief: as §1
[23] = test system: UACC-62; assay: Growth inhibition of human UACC62 cells at 10 uM after 48 hrs by coulter counter analysis; conditions: UACC-62, 48 h, read-out: GI; method in brief: as §2
[24] = test system: IGROV-1; assay: Growth inhibition of human IGROV1 cells at 10 uM after 48 hrs by coulter counter analysis; conditions: IGROV-1, 48 h, read-out: GI; method in brief: as §1
[25] = test system: OVCAR-3; assay: Growth inhibition of human OVCAR3 cells at 10 uM after 48 hrs by coulter counter analysis; conditions: OVCAR-3, 48 h, read-out: GI; method in brief: as §1
[26] = test system: OVCAR-5; assay: Growth inhibition of human OVCAR5 cells at 10 uM after 48 hrs by coulter counter analysis; conditions: OVCAR-5, 48 h, read-out: GI; method in brief: as §1
[27] = test system: OVCAR-8; assay: Growth inhibition of human OVCAR8 cells at 10 uM after 48 hrs by coulter counter analysis; conditions: OVCAR-8, 48 h, read-out: GI; method in brief: as §1
[28] = Growth inhibition of human NCI-ADR-RES cells at 10 uM after 48 hrs by coulter counter analysis; conditions: read-out: GI; method in brief: as §1
[29] = test system: 786-0; assay: Growth inhibition of human 786-0 cells at 10 uM after 48 hrs by coulter counter analysis; conditions: 786-0, 48 h, read-out: GI; method in brief: as §1
[30] = test system: A498; assay: Growth inhibition of human A498 cells at 10 uM after 48 hrs by coulter counter analysis; conditions: A498, 48 h, read-out: GI; method in brief: as §1
[31] = test system: ACHN; assay: Growth inhibition of human ACHN cells at 10 uM after 48 hrs by coulter counter analysis; conditions: read-out: GI; method in brief: as §1
[32] = test system: SN12C; assay: Growth inhibition of human SN12C cells at 10 uM after 48 hrs by coulter counter analysis; conditions: read-out: GI; method in brief: as §1
[33] = test system: DU-145; assay: Growth inhibition of human DU145 cells at 10 uM after 48 hrs by coulter counter analysis; conditions: DU-145, 48 h, read-out: GI; method in brief: as §1
[34] = test system: MCF7; assay: Growth inhibition of human MCF7 cells at 10 uM after 48 hrs by coulter counter analysis; conditions: MCF7, 48 h, read-out: GI; method in brief: as §1
[35] = Growth inhibition of human Hs 578T cells at 10 uM after 48 hrs by coulter counter analysis; conditions: read-out: GI; method in brief: as §1
[36] = test system: T47D; assay: Growth inhibition of human T47D cells at 10 uM after 48 hrs by coulter counter analysis; conditions: read-out: GI; method in brief: as §2
[37] = test system: CCRF-CEM; assay: Growth inhibition of human CCRF-CEM cells at 10 uM after 48 hrs by coulter counter analysis; conditions: read-out: GI; method in brief: as §1

SMILES | inhibition of growth at 10 µM [1] | inhibition of growth at 10 µM [2] | inhibition of growth at 10 µM [3] | inhibition of growth at 10 µM [4] | inhibition of growth at 10 µM [5] | inhibition of growth at 10 µM [6] | inhibition of growth at 10 µM [7] | inhibition of growth at 10 µM [8] | inhibition of growth at 10 µM [9] | inhibition of growth at 10 µM [10] | inhibition of growth at 10 µM [11] | inhibition of growth at 10 µM [12] | inhibition of growth at 10 µM [13] | inhibition of growth at 10 µM [14] | inhibition of growth at 10 µM [15] | inhibition of growth at 10 µM [16] | inhibition of growth at 10 µM [17] | inhibition of growth at 10 µM [18] | inhibition of growth at 10 µM [19] | inhibition of growth at 10 µM [20] | also measured
Cc1csc(NC(=O)C(C)N2CCN(C)CC2)n1 (centres undefined) | < 10% | 12.1% | < 10% | < 10% | 10.9% | < 10% | 19.8% | < 10% | 66.3% | < 10% | < 10% | < 10% | < 10% | < 10% | < 10% | < 10% | 46.4% | 17.6% | 25.5% | 11.2% | inhibition of growth at 10 µM [21]: < 10%; inhibition of growth at 10 µM [22]: 11.3%; inhibition of growth at 10 µM [23]: 24%; inhibition of growth at 10 µM [24]: < 10%; inhibition of growth at 10 µM [25]: < 10%; inhibition of growth at 10 µM [26]: < 10%; inhibition of growth at 10 µM [27]: < 10%; inhibition of growth at 10 µM [28]: < 10%; inhibition of growth at 10 µM [29]: < 10%; inhibition of growth at 10 µM [30]: < 10%; inhibition of growth at 10 µM [31]: < 10%; inhibition of growth at 10 µM [32]: 11.5%; inhibition of growth at 10 µM [33]: < 10%; inhibition of growth at 10 µM [34]: 35.6%; inhibition of growth at 10 µM [35]: < 10%; inhibition of growth at 10 µM [36]: < 10%; inhibition of growth at 10 µM [37]: 41.1%
CC(C(=O)Nc1nccs1)N1CCN(c2ccccc2)CC1 (centres undefined) | < 10% | < 10% | < 10% | < 10% | < 10% | < 10% | < 10% | < 10% | < 10% | < 10% | < 10% | < 10% | < 10% | < 10% | < 10% | < 10% | < 10% | < 10% | < 10% | < 10% | inhibition of growth at 10 µM [21]: < 10%; inhibition of growth at 10 µM [22]: < 10%; inhibition of growth at 10 µM [23]: < 10%; inhibition of growth at 10 µM [24]: < 10%; inhibition of growth at 10 µM [25]: < 10%; inhibition of growth at 10 µM [26]: < 10%; inhibition of growth at 10 µM [27]: < 10%; inhibition of growth at 10 µM [28]: < 10%; inhibition of growth at 10 µM [29]: < 10%; inhibition of growth at 10 µM [30]: < 10%; inhibition of growth at 10 µM [31]: < 10%; inhibition of growth at 10 µM [32]: < 10%; inhibition of growth at 10 µM [33]: < 10%; inhibition of growth at 10 µM [34]: < 10%; inhibition of growth at 10 µM [35]: < 10%; inhibition of growth at 10 µM [36]: < 10%; inhibition of growth at 10 µM [37]: < 10%
